Assay results taken from ChEMBL document CHEMBL1132984 (J Med Chem, 2000).

Test system: Rattus norvegicus
Assay: Effective dose in vivo for reduction in MAP in normotensive rat model after oral administration
Assay type: functional
Details: not given; call rule not given here
How it was run: (§1)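 Normotensive rats given test compound orally in a separate group from the efficacy animals. Mean arterial pressure and heart rate recorded after dosing, with maximum % change in MAP from initial values reported. ED20 is the oral dose causing a 20% drop in MAP.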

SMILES	ED20 [mg/kg]
CCc1cc(C#N)ccc1Nc1c(N[C@H](C)C(C)(C)C)c(=O)c1=O	2.3
C[C@](O)(C(=O)Nc1ccc(C(=O)c2ccccc2)cc1)C(F)(F)F [ZD-6169]	6.96
CC1(C)Oc2ccc(OC(F)(F)F)cc2[C@@H](N2Cc3ccccc3C2=O)[C@@H]1O	0.2

Species on record: Rattus norvegicus
Assay: In vitro inhibitory concentration that relaxes KCL induced contraction in rat detrusor strips by 50%
Assay type: functional
Details: not given
How it was run: (§2)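 Female Sprague-Dawley rat (250-350 g) detrusor strips, 4-5 mm by 10 mm, pretensioned 0.25-0.5 g in a tissue bath and contracted with an additional 15 mM KCl. Compounds added as cumulative concentrations to steady state. Contractility measured as 5 min area under the contraction curve per concentration; IC50 is the concentration relaxing KCl-induced contraction by 50%. Glyburide added at end.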

SMILES	IC50 [µM]
C[C@@H](/N=c1\c(O)c(O)\c1=N/c1ccc(C#N)cc1)C(C)(C)C (stereo in doubt; 43)	24.3
N#Cc1ccc(Nc2c(NC3CC4CCC3C4)c(=O)c2=O)cc1 (stereo in doubt; 57)	3.35
C[C@@H](/N=c1\c(O)c(O)\c1=N/c1ccc(C#N)cc1)C(C)(C)C (stereo in doubt; 42)	0.37
N#Cc1ccc(Nc2c(NC3CC4CCC3C4)c(=O)c2=O)cc1 (stereo in doubt; 58)	> 30

Same assay, conditions: Rattus norvegicus

SMILES	IC50 [µM]
C[C@@H](/N=c1\c(O)c(O)\c1=N/c1cccnc1)C(C)(C)C	1.9
CC(/N=c1\c(O)c(O)\c1=N/c1cncc(Br)c1)C(C)(C)C (stereo not given)	11.7
CC(/N=c1\c(O)c(O)\c1=N/c1ccc(OC(F)(F)F)cc1)C(C)(C)C (stereo not given)	> 30
CC(/N=c1\c(O)c(O)\c1=N/c1ccc(S(N)(=O)=O)cc1)C(C)(C)C (stereo not given)	> 30
CC(C)(C)/N=c1\c(O)c(O)\c1=N/c1ccc2ncccc2c1	> 30
CCc1cc(Nc2c(N[C@H](C)C(C)(C)C)c(=O)c2=O)ccc1C#N	17.6
CC(C)C(C)/N=c1\c(O)c(O)\c1=N/c1ccc(C#N)cc1 (stereo not given)	1.9
CCc1cc(C#N)ccc1Nc1c(N[C@H](C)C(C)(C)C)c(=O)c1=O	0.09
C[C@@H](/N=c1\c(O)c(O)\c1=N/c1ccc(C#N)cc1O)C(C)(C)C	6.05
CC(C)(C)C/N=c1\c(O)c(O)\c1=N/c1ccc(C#N)cc1	> 30
CC(/N=C(\NC#N)Nc1ccc(C#N)cc1)C(C)(C)C (stereo not given)	0.19
CCCCCCC/N=c1\c(O)c(O)\c1=N/c1ccc(C#N)cc1	> 30
CC(/N=c1\c(O)c(O)\c1=N/c1ccc(CC#N)cc1)C(C)(C)C (stereo not given)	0.34
N#Cc1ccc(/N=c2\c(O)c(O)\c2=N/C(CO)c2ccccc2)cc1 (stereo not given)	14.3
C[C@@H](/N=c1\c(O)c(O)\c1=N/c1ccc(C#N)cc1C(=O)c1ccccc1)C(C)(C)C	4.78
N#Cc1ccc(Nc2c(NC(c3ccccc3)C(F)(F)F)c(=O)c2=O)cc1 (stereo not given)	4
CC(/N=c1\c(O)c(O)\c1=N/c1ccc(Br)cc1)C(C)(C)C (stereo not given)	1.26
N#Cc1ccc(Nc2c(NC3CCCC3)c(=O)c2=O)cc1	11.5
Cc1ccc(C(C)/N=c2\c(O)c(O)\c2=N/c2ccc(C#N)cc2)cc1 (stereo not given)	> 30
CC(/N=c1\c(O)c(O)\c1=N/c1ccc(-n2ccnc2)cc1)C(C)(C)C (stereo not given)	> 30
CC(/N=c1\c(O)c(O)\c1=N/c1cccnc1)C(C)(C)C (stereo not given)	1.95
CC(/N=c1\c(O)c(O)\c1=N/c1cccc2cccnc12)C(C)(C)C (stereo not given)	8.1
CC(/N=c1\c(O)c(O)\c1=N/c1ccccc1)C(C)(C)C (stereo not given)	5.4

SMILES	IC50 [µM]
CC[C@@H](/N=c1\c(O)c(O)\c1=N/c1ccc(C#N)cc1)c1ccccc1	22.5
C[C@@H](/N=c1\c(O)c(O)\c1=N/c1ccc(C#N)c2c1CCCC2)C(C)(C)C	0.67
Cc1cc(/N=c2\c(O)c(O)\c2=N/[C@H](C)C(C)(C)C)ccc1C#N	0.63
COc1ncccc1/N=c1\c(O)c(O)\c1=N/C(C)(C)C	2.56
CSc1ccc(Nc2c(NC(C)C(C)(C)C)c(=O)c2=O)cc1 (stereo not given)	> 30
C/N=c1\c(O)c(O)\c1=N/c1ccc(C#N)cc1	> 30
CC(/N=c1\c(O)c(O)\c1=N/c1ccc(-c2ccccc2)cc1)C(C)(C)C (stereo not given)	> 30
CC(/N=c1\c(O)c(O)\c1=N/c1ccc(C#N)cc1)c1ccc(OC(F)(F)F)cc1 (stereo not given)	> 30
COC(=O)c1ccc(Nc2c(NC(C)C(C)(C)C)c(=O)c2=O)cc1 (stereo not given)	> 30
CC(/N=c1\c(O)c(O)\c1=N/c1cccc(C#N)c1)C(C)(C)C (stereo not given)	3.05
COc1ccc(Nc2c(NC(C)C(C)(C)C)c(=O)c2=O)cc1 (stereo not given)	2.4
C[C@H](/N=c1\c(O)c(O)\c1=N/c1ccc(C#N)cc1)C1CCCCC1	> 30
CC(C)/N=c1\c(O)c(O)\c1=N/c1ccc(C#N)cc1	13.7
C[C@@H](/N=c1\c(O)c(O)\c1=N/c1ccc2[nH]ncc2c1)C(C)(C)C	0.74
CC(/N=c1\c(O)c(O)\c1=N/c1ccc(C#N)cc1)C(C)(C)C (stereo not given)	0.52
C[C@H](/N=c1\c(O)c(O)\c1=N/c1ccc(C#N)cc1)c1ccccc1	> 30
CC(=O)c1ccc(/N=c2\c(O)c(O)\c2=N/C(C)C(C)(C)C)cc1 (stereo not given)	21.2
N#Cc1ccc(Nc2c(NC3CCCCC3)c(=O)c2=O)cc1	> 30
C[C@@H](/N=c1\c(O)c(O)\c1=N/c1ccc(C#N)cc1Cl)C(C)(C)C	0.041
CCCc1cc(C#N)ccc1/N=c1\c(O)c(O)\c1=N/[C@H](C)C(C)(C)C	23.1
COc1cc(C#N)ccc1/N=c1\c(O)c(O)\c1=N/[C@H](C)C(C)(C)C	0.29
CC(/N=c1\c(O)c(O)\c1=N/c1cccnc1O)C(C)(C)C (stereo not given)	> 30
CC(/N=c1\c(O)c(O)\c1=N/c1ccccc1C#N)C(C)(C)C (stereo not given)	> 30

The remaining lines, values ahead:

IC50 [µM]	SMILES
2.8	CC(C)(C)/N=c1\c(O)c(O)\c1=N/c1cccnc1
> 30	COc1cc(/N=c2\c(O)c(O)\c2=N/C(C)C(C)(C)C)c2ncccc2c1 (stereo not given)
4.6	C[C@@H](/N=c1\c(O)c(O)\c1=N/c1ccc2c[nH]nc2c1)C(C)(C)C
1.84	CC(C)(C)/N=c1\c(O)c(O)\c1=N/c1cccc2cnccc12
> 30	CC(/N=c1\c(O)c(O)\c1=N/c1cnc2ccccc2c1)C(C)(C)C (stereo not given)
> 30	CC(/N=c1\c(O)c(O)\c1=N/c1ccc(S(C)(=O)=O)cc1)C(C)(C)C (stereo not given)
> 30	CC(C)(C)/N=c1\c(O)c(O)\c1=N/c1cnc2ccccc2c1
0.63	CC(N/C(=N\C#N)Nc1ccncc1)C(C)(C)C (single isomer, unassigned; (+)) [PINACIDIL ANHYDROUS]
2.6	C[C@@H](/N=c1\c(O)c(O)\c1=N/c1ccc(C#N)cc1)C1CCCCC1
1.36	CC(/N=c1\c(O)c(O)\c1=N/c1ccncc1)C(C)(C)C (stereo not given)
0.075	C[C@@H](/N=c1\c(O)c(O)\c1=N/c1ccc(C#N)cc1Br)C(C)(C)C
0.93	C[C@](O)(C(=O)Nc1ccc(C(=O)c2ccccc2)cc1)C(F)(F)F [ZD-6169]
0.056	C[C@@H](/N=c1\c(O)c(O)\c1=N/c1ccc(C#N)cc1)c1ccccc1
1.77	CC(C)(C)/N=c1\c(O)c(O)\c1=N/c1cccnc1Cl
> 30	CCC(C)(C)/N=c1\c(O)c(O)\c1=N/c1ccc(C#N)cc1
> 30	CC[C@H](/N=c1\c(O)c(O)\c1=N/c1ccc(C#N)cc1)c1ccccc1
1.08	Cc1cc(C#N)ccc1/N=c1\c(O)c(O)\c1=N/[C@H](C)C(C)(C)C
4.3	C[C@@H](/N=c1\c(O)c(O)\c1=N/c1ccc(C#N)c(Cl)c1)C(C)(C)C
1.68	C[C@@H](/N=c1\c(O)c(O)\c1=N/c1ccncc1)C(C)(C)C
> 30	CC(C)(/N=c1\c(O)c(O)\c1=N/c1ccc(C#N)cc1)c1ccccc1
> 30	CC(/N=c1\c(O)c(O)\c1=N/c1ccc(C(F)(F)F)cc1)C(C)(C)C (stereo not given)
0.56	CC(C)(C)/N=c1\c(O)c(O)\c1=N/c1ccc(C#N)cc1
2.1	CCC(C)/N=c1\c(O)c(O)\c1=N/c1ccc(C#N)cc1 (stereo not given)
> 30	N#Cc1ccc(Nc2c(NCc3ccccc3)c(=O)c2=O)cc1
3.34	CCC(CC)/N=c1\c(O)c(O)\c1=N/c1ccc(C#N)cc1
> 30	Nc1c(Nc2cccnc2)c(=O)c1=O

Species on record: Rattus norvegicus
Assay: In vitro inhibitory concentration that relaxes KCL induced contraction in rat detrusor strips by 50%; NE=no effect
Assay type: functional
Details: not given
How it was run: as §2

SMILES	IC50
C[C@@H](/N=c1\c(O)c(O)\c1=N/c1ccc(C#N)c(O)c1)C(C)(C)C	Not Active
CC(/N=c1\c(O)c(O)\c1=N/c1ccc(C#N)cc1)c1ccc(F)cc1 (stereo not given)	Not Active
CC(/N=c1\c(O)c(O)\c1=N/c1ccc(C#N)cc1)c1ccc([N+](=O)[O-])cc1 (stereo not given)	Not Active

Species on record: Rattus norvegicus
Assay: In vitro inhibitory concentration that relaxes KCL induced contraction in rat detrusor strips by 50%; contracted
Assay type: functional
Details: not given
How it was run: as §2

SMILES	IC50
N#Cc1ccc(Nc2c(NC3CCCCCC3)c(=O)c2=O)cc1	contracted
CC(/N=c1\c(O)c(O)\c1=N/c1ccccn1)C(C)(C)C (stereo not given)	contracted
COc1ccc(C(C)/N=c2\c(O)c(O)\c2=N/c2ccc(C#N)cc2)cc1 (stereo not given)	contracted

Test system: Rattus norvegicus
Assay: Effective dose in vivo for reduction in the frequency of spontaneous bladder contractions in the rat oral administration
Assay type: functional
Details: not given

SMILES	ED50 [mg/kg]
CCc1cc(C#N)ccc1Nc1c(N[C@H](C)C(C)(C)C)c(=O)c1=O	0.13
C[C@](O)(C(=O)Nc1ccc(C(=O)c2ccccc2)cc1)C(F)(F)F [ZD-6169]	2.4
CC1(C)Oc2ccc(OC(F)(F)F)cc2[C@@H](N2Cc3ccccc3C2=O)[C@@H]1O	0.3

Test system: Rattus norvegicus
Assay: compound was evaluated in vivo for maximum % change in MAP in normotensive rat model after oral administration of a dose of 10 mg/kg
Assay type: functional
Details: not given
How it was run: as §1

SMILES	Change [%]
CC(/N=C(\NC#N)Nc1ccc(C#N)cc1)C(C)(C)C (stereo not given)	-19

Test system: Rattus norvegicus
Assay: compound was evaluated in vivo for maximum % change in MAP in normotensive rat model after oral administration of a dose of 30 mg/kg
Assay type: functional
Details: not given
How it was run: as §1

SMILES	Change [%]
CC(/N=c1\c(O)c(O)\c1=N/c1ccc(C#N)cc1)C(C)(C)C (stereo not given)	8

Test system: Rattus norvegicus
Assay: Compound was evaluated in vivo for the % change in the frequency of spontaneous bladder contractions in the rat after oral administration of a dose of 10 mg/kg
Assay type: functional
Details: not given

SMILES	Change [%]
CC(/N=C(\NC#N)Nc1ccc(C#N)cc1)C(C)(C)C (stereo not given)	-27
CC(/N=c1\c(O)c(O)\c1=N/c1ccc(C#N)cc1)C(C)(C)C (stereo not given)	-83

Test system: not listed separately
Assay: Selectivity ratio of MAP ED20/bladder ED50
Assay type: functional
Details: not given
How it was run: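 Ratio of the oral ED20 for a 20% MAP drop in normotensive rats to the oral ED50 for a 50% reduction in spontaneous bladder contraction frequency in the urethral-obstructed rat instability model.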

SMILES	Ratio
CCc1cc(C#N)ccc1Nc1c(N[C@H](C)C(C)(C)C)c(=O)c1=O	17.7
C[C@](O)(C(=O)Nc1ccc(C(=O)c2ccccc2)cc1)C(F)(F)F [ZD-6169]	2.9
CC1(C)Oc2ccc(OC(F)(F)F)cc2[C@@H](N2Cc3ccccc3C2=O)[C@@H]1O	0.7
